The term logP denotes a log measure of how a compound divides between an organic and an aqueous phase. As usually defined, the IC50 is the point on the concentration scale where inhibition reaches its midpoint. Low readings indicate inhibition by little substance, high ones a need for much substance.

In ChEMBL document CHEMBL1128379, “Synthesis, characterization, and antimalarial activity of the glucuronides of the hydroxylated metabolites of arteether” (J Med Chem, 1995) one finds logP and IC50 data, which are given here for eleven compounds.

Each structure is given as a SMILES string. Converted amounts (≈) assume the structure as drawn.

Data set [1] is described as follows: Partition coefficient (logP). It is filed as physicochemical. To be noted: octanol/water. Summed up:
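log P estimated from C-18 HPLC retention index. Retention times taken on thermospray LC/MS, isocratic 50% (v/v) methanol in water with 0.1 M ammonium acetate at 1 mL/min, positive ion, filament on, vaporizer tip 7 °C below take-off temperature, block 184 °C.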

The next data set deals with Plasmodium falciparum. Description: In vitro antimalarial activity against Plasmodium falciparum FCR3. It is filed as functional, organism-based. Summed up: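 P. falciparum FCR-3 kept in candle jars in RPMI 1640 with 10% human serum, sorbitol-synchronized for at least three cycles. Serially diluted compounds plus ring-stage parasitized cells (0.5-1% parasitemia, 5-10% hematocrit), 37 °C for 24 h, then 2 μCi [3H]hypoxanthine added and incubated 24 h more. Cells harvested, scintillation counted, drug-free parasitized controls run alongside.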

`CCO[C@H]1O[C@@H]2O[C@@]3(C)CC[C@H]4[C@H](C)[C@@H](O[C@H]5O[C@@H](C(=O)O)[C@H](O)[C@@H](O)[C@@H]5O)C[C@@H]([C@H]1C)[C@@]24OO3`: in data set [1] (read-out: logP), the logP worked out at 0.61. Further, inhibition in the data set with Plasmodium falciparum was half-maximal at 0.0893 µg/mL (≈ 0.177 µM) (IC50).
In the same order, the values of `CCO[C@H]1O[C@@H]2O[C@@]3(C)CC[C@H]4[C@H](CO[C@H]5O[C@@H](C(=O)O)[C@H](O)[C@@H](O)[C@@H]5O)CC[C@@H]([C@H]1C)[C@@]24OO3` are 1.05 and 6 µg/mL (≈ 11.9 µM).
In the same order, the values of `CCO[C@H]1O[C@@H]2O[C@@]3(C)CC[C@H]4[C@H](C)[C@H](O[C@H]5O[C@@H](C(=O)O)[C@H](O)[C@@H](O)[C@@H]5O)C[C@@H]([C@H]1C)[C@@]24OO3` are 0.93 and 6.56 µg/mL (≈ 13 µM).
In the same order, the values of `C[C@H]1[C@H](O[C@@H]2O[C@H](C(=O)O)C(O)[C@H](O)C2O)O[C@@H]2O[C@H]3CC[C@H]4[C@H](C)CC[C@@H]1[C@@]24OO3` (stereo partly drawn) are 1.08 and 6 µg/mL (≈ 13.4 µM).
Consider `C[C@H]1[C@@H](O[C@@H]2O[C@H](C(=O)O)C(O)[C@H](O)C2O)O[C@@H]2O[C@H]3CC[C@H]4[C@H](C)CC[C@@H]1[C@@]24OO3` (stereo partly drawn), for which the log partition coefficient (logP) in data set [1] (read-out: logP) was found to be 1.8. Moreover, 0.255 µg/mL (≈ 0.571 µM) corresponded to half-maximal inhibition in the data set with Plasmodium falciparum (IC50).
`CCO[C@H]1O[C@@H]2O[C@@]3(C)CC[C@H]4[C@H](C)[C@@H](O)C[C@@H]([C@H]1C)[C@@]24OO3`: the log partition coefficient (logP) in data set [1] (read-out: logP) amounted to 1.93.
Same read-out and setting: with `CCO[C@H]1O[C@@H]2O[C@@]3(C)CC[C@H]4[C@H](CO)CC[C@@H]([C@H]1C)[C@@]24OO3` the figure was 2.08; with `CCO[C@H]1O[C@@H]2O[C@@]3(C)CC[C@H]4[C@H](C)[C@H](O)C[C@@H]([C@H]1C)[C@@]24OO3`, 2.14; with `CCO[C@H]1O[C@@H]2O[C@@]3(C)C[C@H](O)[C@H]4[C@H](C)CC[C@@H]([C@H]1C)[C@@]24OO3`, 2.7.
Turning to `CCO[C@H]1O[C@@H]2O[C@@]3(C)CC[C@H]4[C@H](C)CC[C@@H]([C@H]1C)[C@@]24OO3` [ARTEMOTIL], the logP in data set [1] (read-out: logP) was determined as 3.89. In addition, the half-inhibitory concentration (IC50) in the data set on Plasmodium falciparum amounted to 0.0013 µg/mL (≈ 0.00416 µM).
Compound `C[C@H]1[C@@H](O)O[C@@H]2O[C@@]3(C)CC[C@H]4[C@H](C)CC[C@@H]1[C@@]24OO3` [ARTENIMOL] registered a lipophilicity (logP) in data set [1] of 2.45. In the data set on Plasmodium falciparum, this compound had an IC50 of 0.0107 µg/mL (≈ 0.0376 µM).
